Experimental data pooled from the literature.
Observed: DPPH scavenging

`Fc1ccccc1/C=N/N=C/c1ccccc1F` gave an IC50 of 2800 µM.
With `Cc1cc(C(C)(C)C)c(O)c(C(C)(C)C)c1` the IC50 was 69 µg/mL (absorbance; 30 min).
The IC50 of `CCN(CC)c1ccc(/C=N/c2ccccc2Br)c(O)c1` is reported as 40.5 µM.
`Cc1c(C)c2c(c(C)c1O)CCC(C)(C(=O)O)O2` (stereo not shown) gave an IC50 of 221 µM.
The IC50 of `Clc1ccc(/C=N/N=C/c2ccc(Cl)cc2)cc1` is reported as greater than 3000 µM.
For `O=C1O[C@H]([C@@H](O)CO)C(O)=C1O`, the IC50 was 11.6 µM (absorbance; 30 min).
`Oc1cc(O)c2c(c1)O[C@H](c1ccc(O)c(O)c1)[C@@H](O)C2` gave an IC50 of 31.2 µM.
For `O=C1O[C@H]([C@@H](O)CO)C(O)=C1O`, the IC50 was 350 µM.
`O=[N+]([O-])c1ccccc1/C=N/N=C/c1ccccc1[N+](=O)[O-]` has an IC50 of 2940 µM.
The IC50 of `CCN(CC)c1ccc(/C=N/c2ccccc2F)c(O)c1` is reported as 38.1 µM.
